# From PubChem BioAssay
# Hits are enriched below; roughly 2.3% of the tested compounds scored in any of these assays.
# OXTR potentiator = potentiators of human oxytocin receptor; 0.061% of 320,000 active; activation, % at 3 µM; CHO-OTR cells, Fluo-8 calcium fluorescence, potentiator mode; 0% = oxytocin EC15, 100% = EC100;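 active means activation above that plate's cutoff, the mean activation of tested compounds plus 3 SD, cut at about 6.6% in these data, passing the limit was not always enough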;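 further: 100% uses oxytocin at 75 nM as the full agonist control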
#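 Material: human OTR in CHO cells. Compound: 3.0 µM, one dose. Timing: compound 6 min at room temperature before oxytocin, 100 s read. Evaluation: % activation of max/min ratio relative to oxytocin controls. Replication: single well per compound, singlicate. Signal: Fluo-8 calcium dye fluorescence.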
# V1aR counter = activates human V1a receptor in oxytocin agonist counter-screen | P37288 | CHO-V1R cells, Fluo-8 calcium fluorescence, agonist mode; 0% DMSO, 100% 3 nM vasopressin | activation, % at 3 µM | 0.25% of 320,000 active | AID 2797;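 active means activation above the mean activation of all tested compounds plus 3 SD, per screening run, cut at about 20% in these data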;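 further: signal is peak over basal fluorescence ratio across a 100 second FLIPR read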
# OXTR ag = agonists of human oxytocin receptor; P30559; CHO-OTR cells, Fluo-8 calcium fluorescence; normalized: DMSO 0%, oxytocin 100%; activation, % at 3 µM; 0.32% of 320,000 active;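 active means activation above the mean of all tested compounds plus 3 SD, cutoff set per screening run, cut at about 20% in these data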;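 further: peak over basal fluorescence ratio from a 100 s FLIPR kinetic read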
# TAAR1 ag = agonists of human TAAR1. AID 624467. activation, % at 3 µM. CHO RD-HGA16 TAAR1, Fluo-8 calcium fluorescence; vehicle wells 0%, saturating PEA agonist 100%. Q96RJ0. 0.99% of 360,000 active;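 active means activation above the mean activation of all test compounds in the run plus 3 SD, cut at about 38% in these data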
# Target sequence (Q96RJ0 whole entry, looked up): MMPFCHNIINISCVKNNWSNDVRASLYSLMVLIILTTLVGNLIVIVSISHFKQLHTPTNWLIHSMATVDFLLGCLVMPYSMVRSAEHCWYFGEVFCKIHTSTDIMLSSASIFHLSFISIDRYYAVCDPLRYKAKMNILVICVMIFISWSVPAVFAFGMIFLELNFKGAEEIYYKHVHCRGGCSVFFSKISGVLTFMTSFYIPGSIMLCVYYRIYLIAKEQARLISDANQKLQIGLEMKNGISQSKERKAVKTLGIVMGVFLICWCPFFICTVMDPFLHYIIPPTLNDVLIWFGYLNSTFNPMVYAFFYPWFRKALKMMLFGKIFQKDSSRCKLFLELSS
#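 Assay system – CHO-derived RD-HGA16 cells with stable Gα16 and human TAAR1 · Compound dosing – one-point dosing at 3 µM (nominal) · Incubation – 17-24 h seeding, 75 min 37 °C dye, 30 min RT · Measured by – kinetic Fluo-8 calcium fluorescence · Control set – DMSO vehicle as 0%, PEA at EC100 as 100% · Repeats – single well for each compound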
# TAAR1 antag = human TAAR1 antagonism; AID 624466; CHO RD-HGA16 TAAR1, Fluo-8 calcium fluorescence, antagonist; Q96RJ0; inhibition, % at 3 µM; 1.5% of 360,000 active;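 active means inhibition above a per-plate cutoff, the mean inhibition of test compounds on that plate plus 3 SD, cut at about 49% in these data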;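 further: 0% = DMSO plus EC80 beta-PEA response and 100% = DMSO alone without agonist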
#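 System: RD-HGA16 CHO cells with stable hTAAR1 and Gα16 | Probe or stimulus: EC80 β-phenethylamine stimulus | Dosing: 3 µM, single point | Times: Dye loading 75 min at 37 °C, then 30 min room temperature | Measured by: Fluo-8 calcium-sensitive fluorescence | Read-out basis: % inhibition of agonist calcium response | Replicates: n of 1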
# The depositor's hits bear a star; nt = no result given.
SMILES,OXTR potentiator,V1aR counter,OXTR ag,TAAR1 ag,TAAR1 antag
Cc1ccc(S(=O)(=O)N2CC3(O)CN(C(=O)OC(C)C)N(C(=O)OC(C)C)CC3(OC(=O)NCc3ccccc3)C2)cc1 (stereo not drawn),nt,nt,nt,9,60*
CCCCCNc1nc(-c2ccccc2)nc(-n2ccnc2)n1,-11,-1,-2,0,-20
OC1(c2ccc(F)cc2)CSC(=Nc2cccnc2)N1Cc1ccco1 (stereo not drawn),-15,2,-3,2,18
Cc1nn(-c2ccccc2)nc1C(=O)Nc1cccc(C(=O)NC2CC2)c1,nt,nt,nt,11,60*
C=C1[C@@H](C)CN[C@@H]1CCO,nt,nt,nt,10,-9
Cc1cc(C(F)(F)F)c2c(N)c(C(=O)NC3CC3)sc2n1,-6,0,0,11,-24
CC(C)CNc1ncnc2c1ncn2[C@H]1CN(Cc2cccc3ccccc23)C[C@@H](CO)O1,nt,nt,nt,5,7
O=C(NCc1ccc(Cl)cc1)c1ccc(-n2cccn2)nc1,-1,-1,-1,41*,8
Cc1ccccc1C(=O)N1CCN(c2ccc(NC(=S)NC(=O)c3ccco3)cc2)CC1,-14,10,16,11,62*
Cc1ccc(NC(=O)CN(C)CC(=O)Nc2cccc(F)c2)cc1S(=O)(=O)N1CCCCCC1,-24,1,0,8,50*
CCC1(c2ccc(F)cc2)NC(=O)N(CC(=O)N2CCc3ccccc32)C1=O (stereo not drawn),-15,27*,29*,68*,24
Cc1ccc(S(=O)(=O)CCC(=O)NCCN2C(=O)S/C(=C\c3ccccc3)C2=O)cc1,-11,11,9,16,55*
CN(C)S(=O)(=O)c1cc(NC(=O)c2cc(=O)c3ccccc3o2)ccc1Cl,-14,2,2,44*,47
O=C(NC1CC2CCCC(C1)N2C(=O)Nc1ccc(F)cc1)c1ccccc1 (stereo not drawn),0,-1,-1,4,-2
N#Cc1ccccc1CSc1ccc(-c2nc3ccccc3[nH]2)cn1,-10,5,10,13,50*
COc1ccccc1N1N=C(c2ccc([N+](=O)[O-])cc2)CC1c1ccccc1 (stereo not drawn),-22,28*,30*,23,25
O=C(O)c1ccc2c3c(cccc13)C(=O)N(c1ccccc1)C2=O,1,2,1,-1,8
CC(C)(C)C(=O)Nc1ccccc1C(=O)Nc1cc(Cl)ccc1Cl,-3,-1,0,54*,27
CC(=O)c1ccc(OCCCOc2cccc3cccnc23)cc1,nt,nt,nt,7,4
COc1ccc(NC(=O)/C(C#N)=C/c2ccc(Br)o2)cc1,-3,0,0,0,24
Cc1ccccc1SCC(=O)OCC(=O)Nc1sccc1C(N)=O,-12,10,19,16,49*
CC1=C(C(=O)N2CCOCC2)CC(CC(=O)NCCCN(C)C)C(=O)N1CCCN1CCCC1=O (stereo not drawn),nt,nt,nt,1,-10
COc1ccc(OC)c(S(=O)(=O)CC(=O)c2cc3ccc(OC)cc3oc2=O)c1,-10,0,0,nt,nt
CCC(=O)N(Cc1ccco1)c1nc(-c2ccc(OC)cc2)cs1,-11,-1,-1,1,22
CC(C)(C)c1ccc(OCc2ccc(C(=O)NCc3cccnc3)o2)cc1,-17,11,10,16,53*
O=C(Nn1c(O)c(C=C2N=c3ccccc3=N2)sc1=S)c1ccccc1,-10,2,4,38*,48
COc1ccccc1NC(=O)/C=C/c1cc([N+](=O)[O-])ccc1OC(F)F,-2,-1,0,-3,-8
Nc1ccc2nc3c(=O)n(CCc4ccccc4)c(=O)[nH]c3nc2c1,-22,69*,96*,56*,24
COC(=O)[C@]12C[C@H](CC(=O)NCc3ccc(OC)c(OC)c3)C(=O)N(Cc3ccc4c(c3)OCO4)C1=C[C@H](C(C)(C)C)O[C@@H]2C,nt,nt,nt,1,-28
